# Reference: PubChem BioAssay AID624467 (The Scripps Research Institute Molecular Screening Center, 2012)
# Among all 360,000 compounds or so, about 3,600 (1%) were called active. For the sample, actives were picked, then their nearest neighbours and some compounds at random. A number with no mark means an inactive call.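 The calls were made as follows: active = activation above the mean activation of all test compounds in the run plus 3 SD (cut at about 38% in these data); inactive = the rest.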
# Target: Trace amine-associated receptor 1 (Homo sapiens) (UniProt Q96RJ0)
# Assay: human TAAR1 agonists, primary screen, Fluo-8 calcium fluorescence, CHO RD-HGA16 cells (AID 624467)
# Conditions: CHO RD-HGA16 TAAR1, Fluo-8 calcium fluorescence; at 3 µM; stronger effect = higher value; vehicle wells 0%, saturating PEA agonist 100%
# In short: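 Test system: RD-HGA16 (CHO) cells co-expressing Gα16 and hTAAR1 / Benchmarks: DMSO vehicle as 0%, PEA at EC100 as 100% / Repeats: no replicates (n 1) / Measure: % activation from peak over basal fluorescence ratio, DMSO-to-PEA scaled / Timing: 17-24 h plating, Fluo-8 75 min 37 °C, 30 min RT / Technique: kinetic Fluo-8 calcium fluorescence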
# Sequence of Trace amine-associated receptor 1 (Homo sapiens) (Q96RJ0 whole entry, looked up): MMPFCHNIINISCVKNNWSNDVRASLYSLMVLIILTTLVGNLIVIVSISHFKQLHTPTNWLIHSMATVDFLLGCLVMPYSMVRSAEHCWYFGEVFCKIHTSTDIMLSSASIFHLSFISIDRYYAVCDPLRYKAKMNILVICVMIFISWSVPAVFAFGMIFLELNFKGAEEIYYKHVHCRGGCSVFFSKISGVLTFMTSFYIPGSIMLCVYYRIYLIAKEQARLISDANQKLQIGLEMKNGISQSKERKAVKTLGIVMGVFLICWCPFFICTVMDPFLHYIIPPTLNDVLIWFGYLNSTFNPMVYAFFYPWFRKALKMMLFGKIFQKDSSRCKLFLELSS
row,SMILES,activation
1,COc1ccc(C(C(O)C(=O)c2c[nH]c3ccccc23)N2CCN(c3ccccc3)CC2)cc1 (stereo unspecified),39.9% (active)
2,CCC(c1nnnn1C1CCCC1)N(Cc1cccs1)Cc1cc2cccc(C)c2[nH]c1=O (stereo unspecified),2.02%
3,NC(N)=Nc1nc2ccc(Br)cc2c(=O)[nH]1,10.5%
4,CCOC(=O)c1cc2c(=O)[nH]c(C(Cl)(Cl)Cl)nc2o1,2.83%
5,Cc1cccc(NC(=O)C(C)N2C(=O)C3C4CC(C(Br)C4Br)C3C2=O)c1 (stereo unspecified),49.9% (active)
6,CCOC(=O)N1CCN(C(=O)C[C@H]2C[C@@]3(C(=O)OC)C(=C[C@H](C4CCCC4)O[C@@H]3C)N(Cc3ccccc3)C2=O)CC1,-1.14%
7,Cc1ccc(C2(C)NC(=O)N(CC(=O)N3CC(=O)Nc4ccccc43)C2=O)cc1 (stereo unspecified),1.06%
8,Cc1cccc(CCNS(=O)(=O)c2ccc(S(=O)(=O)NC3CCCC3)cc2)c1,42.8% (active)
9,Cn1ccsc1=NC(=O)c1cc(S(=O)(=O)N2CCOCC2)ccc1Cl,4.63%
10,Cc1cc2cc3c(N)[nH]nc3nc2cc1C,2.1%
11,COCCNC(=O)C1CCN(C(=O)C2CC(=O)N(c3ccc(C)cc3)C2)CC1 (stereo unspecified),-0.76%
12,CC(C)(C)CC(=O)Nc1nc(C(N)Cc2ccc(C(F)(F)F)cc2)cs1 (stereo unspecified),63.4% (active)
13,c1ccc(Nc2nc(N3CCOCC3)c3ccccc3n2)cc1,98.4% (active)
14,Cc1cc(OCCCC(=O)NCCN2C(=O)S/C(=C\c3cccnc3)C2=O)ccc1Cl,16.7%
15,C=CCOc1ccc(C(=O)Nc2ccccc2C(=O)N2CCCC2)cc1,-0.26%
16,CCN(C(=O)c1ccc(Br)cc1)c1ccccc1,0.89%
17,CCc1ccc(C2=CC(=O)CC(C)(C)C2=O)cc1,-1.42%
18,C=CCN=C1NC(c2cccc(C(F)(F)F)c2)C(C(=O)OC)=C(C)N1C (stereo unspecified),-0.19%
19,NC(=O)c1oc2ccccc2c1NC(=O)Cc1ccccc1,10.1%
20,COc1cccc(-c2cnc(OC(C)(C)C)nc2OC(C)(C)C)c1,47.4% (active)
21,C=CCNC(=O)COc1coc(CN2CCN(Cc3ccccc3)CC2)cc1=O,2.55%
22,CCOc1cc(C(=O)N2CCc3cc(OC)c(OC)cc3C2)ccc1OC(F)F,3.06%

row,SMILES,activation
1,COC(=O)c1c(-c2ccc(OC)cc2)c2c(c3c4ccccc4n(S(=O)(=O)c4ccc(C)cc4)c13)C(=O)N(C)C2,-0.97%
2,CCOc1ccc(Br)cc1CSC(=N)N,70.5% (active)
3,CCOC(=O)N(C)c1c(CC)nc2c(OCc3ccccc3C(=O)OC)cccn12,0.97%
4,CCOC(=O)C1=C(CC)Nc2ccccc2N=C1NC(=O)c1cccc(S(=O)(=O)N2CCCC2)c1,7.96%
5,O=C(Nc1c(Cl)c(C2CC2)nn1-c1ccccc1)C(Cl)(Cl)Cl,1.51%
6,COC(=O)c1[nH]c2cccc(C)c2c1NC(=O)CN1CCCc2ccccc21,38.2% (active)
7,CC1(C)CC(=O)C=C(c2ccccc2CO)C1=O,0.98%
8,CC(C)(C)C(c1nc2ccccc2[nH]1)n1c(Cc2csc3ccccc23)nc2ccccc21 (stereo unspecified),0.77%
9,CC(C)(C)Oc1ncc(Br)c(OC(C)(C)C)n1,1.63%
10,COC(=O)[C@]12C[C@H](CC(=O)NCc3cccc(C(F)(F)F)c3)C(=O)N(Cc3ccc4c(c3)OCO4)C1=C[C@H](COCc1ccccc1)O[C@@H]2C,1.6%
11,COc1ccc(C(=O)NC(=S)NNC(=O)c2c(-c3ccccc3)noc2C)cc1,120% (active)
12,O=C1CC(c2ccccc2)CC(O)=C1C=NCCN1CCOCC1 (stereo unspecified),2.73%
13,Brc1cnc2ccccc2c1N1CCCCC1,5.6%
14,Cc1ccc2c(c1)N(S(=O)(=O)c1cc(-c3cc(C)no3)ccc1C)CCO2,0.2%
15,O=Cc1c(NCCc2cccc(F)c2)c2ccccc2[nH]c1=O,72.1% (active)
16,COc1ccc(S(=O)(=O)Nc2ccc3c(c2)C(=O)N([C@H](C)CO)C[C@H](C)[C@@H](CN(C)C)OCCCC[C@H](C)O3)cc1,1.27%
17,C=CCN1CN(S(=O)(=O)c2ccc(OC)cc2)c2nc3ccccc3nc21,2.16%
18,Cc1cc2c(nc1C)CCCN2C,0.42%
19,O=C(NCc1ccccc1)[C@@H]1CCCN1C(=O)[C@@H](NS(=O)(=O)c1ccc(F)cc1F)C1CCCCC1,-0.54%
20,Cc1cc(OC(=O)NCCc2ccc(F)cc2)ccc1F,3.75%
21,C=CCNC(=O)COC(=O)CNC(=O)c1cc(Cl)cc([N+](=O)[O-])c1,-0.52%
22,Cc1cccc(NC(=O)CN2C(=O)CNC2=O)c1,6.24%

row,SMILES,activation
1,CCOC(=O)[C@]12CCCC=C1N(CCC1=CCCCC1)C(=O)[C@H](CC(=O)N1CCOCC1)C2,-0.62%
2,OC(c1ccccc1)(c1ccccc1)C1CCN(CCCOc2ccccc2)CC1,23.6%
3,Cc1ccc(C(=O)CCC(=O)N(C)CC(=O)Nc2c(Cl)cccc2Cl)cc1,-0.39%
4,CC(C)CC(=O)NC(=S)NNC(=O)c1cccc([N+](=O)[O-])c1,20.7%
5,O=C(Cn1cncn1)N/N=C/c1c2ccccc2cc2ccccc12,6.44%
6,Cc1cc(C(F)F)n2nc(C(=O)Nc3ccc(S(=O)(=O)NC45CC6CC(CC(C6)C4)C5)cc3)nc2n1,6.82%
7,O=C(C(=O)N1CCN(c2ccccc2)CC1)c1ccc2c(c1)OCO2,-0.35%
8,CSc1ccc(-c2c(C#N)c(N)nc3c2c(C)nn3-c2ccccc2)cc1,8.14%
9,O=C1CCC/C=C/C[C@@H](CC(=O)N(CCO)Cc2ccccc2)C(=O)NC[C@H](c2ccccc2)O1,5.38%
10,COc1cc(NC(=O)c2ccc(-c3csc(C)n3)cc2)c(OC)cc1Cl,3.15%
11,COC(=O)Cc1csc(Nc2c(C)n(C)n(-c3ccccc3)c2=O)n1,7.82%
12,CCOc1ccc(OCCSc2nc3ccccc3n2CC(=O)O)cc1,3.64%
13,Cc1ccc(NC(=O)Nc2cc(-c3ccccc3)nn2C)cc1Cl,11.2%
14,Cc1ccc(Cl)cc1N1CCN(C(=O)c2cccc3c(=O)c(C)c(-c4ccccc4)oc23)CC1,78% (active)
15,COc1cc(OC)c(NC(=O)C2CCCN2C(=O)OCc2ccccc2)cc1Cl (stereo unspecified),1.2%
16,O=S1(=O)c2ccc(Br)cc2-n2nncc2CN1Cc1cccc(Cl)c1,1.66%
17,CCc1ccc2oc(-c3ccc(N)cc3)nc2c1,11.3%
18,COc1ccccc1-c1ccc([C@@H]2C[C@H]3[C@H](CON3C)CN2S(=O)(=O)c2cc(Cl)cc(Cl)c2)cc1,0.17%
19,O=C(NNC(=O)c1cc(-c2ccccc2Cl)nc2ccccc12)c1csc(N2CCOCC2)n1,2.63%
20,C[C@@H]1CN([C@H](C)CO)C(=O)CCCn2cc(nn2)CO[C@H]1CN(C)C(=O)Nc1ccc(N2CCCCC2)cc1,0.76%
21,O=[N+]([O-])c1cccc(S(=O)(=O)NCc2ccccn2)c1,2.02%
22,O=[N+]([O-])c1ccccc1OCCCCN1CCCCC1,7.82%

row,SMILES,activation
1,NC(Cc1ccc(F)cc1)c1csc(Nc2nncc3ccccc23)n1 (stereo unspecified),35.4%
2,COC(=O)Cc1nnn2c1[C@H](C)[C@@H](OC)c1cc(Br)ccc1-2,0.26%
3,CCOC(=O)N1CCN(C(=O)c2ccccc2SCC(=O)NCC2CCCCC2)CC1,2.29%
4,Cc1ccc(O)c(/C=N/NC(=O)COc2ccc3c(C)cc(=O)oc3c2)c1,6.72%
5,Cc1ccc(OCC(=O)Nc2ccc(C(=O)O)cc2NC(=O)COc2ccc(C)c(C)c2)cc1C,3.56%
6,CCCSc1nc2c(c(=O)n(C)c(=O)n2C)n1Cc1ccc(C)cc1,52.6% (active)
7,COc1cccc(-c2cc(CNC(=O)[C@@H](Cc3ccccc3)NC(=O)[C@H]3O[C@@H](n4cnc(C(N)=O)n4)[C@H](O)[C@@H]3O)no2)c1,2.47%
8,CC1CCCCN1C(=S)NCc1ccccc1 (stereo unspecified),5.09%
9,O=C(C[C@@H]1C/C=C\CCC(=O)OC[C@@H]2CCCN2C1=O)NCCO,13.4%
10,COc1cccc(-c2nc3nc(C)cc(C)n3c2NC2CCCCC2)c1,1.46%
11,O=C(C1CCN(c2nnc(-n3cccc3)s2)CC1)N1CCc2ccccc2C1,40.9% (active)
12,CCCc1ccc(OCC(=O)NNC(=S)NC(=O)c2ccco2)cc1,83.4% (active)
13,O=C1CCCN2N=C(SCC(=O)Nc3ccc(Br)cc3)SC2=N1,46.4% (active)
14,Cc1cc(C(=O)NNC(=S)Nc2ccccc2C)cs1,7.69%
15,COc1ccc(CC(=O)Nc2sc(Cc3ccccc3)c(C)c2C(N)=O)cc1,3.38%
16,C=CCN=C1NC(c2ccccc2)C(C(=O)OC)=C(C)N1Cc1ccc(C(F)(F)F)cc1 (stereo unspecified),26.7%
17,Nc1nnn(CC(=O)N/N=C/c2ccccc2)n1,43.3% (active)
18,COc1ccc(C(=O)CN2C(=O)NC(C)(c3ccc(C)cc3)C2=O)cc1OC (stereo unspecified),59.9% (active)
19,Cc1c(CN2CCCCC2)c(O)n(CCO)c(=O)c1C#N,11.5%
20,O=C(Nc1ccc(S(=O)(=O)Nc2ncccn2)cc1)C12CC3CC(CC(C3)C1)C2,0.17%
